Reference: ChEMBL document CHEMBL1131454 (J Med Chem, 1998)

Tests used:
Progesterone receptor [1] = biological target: T1, Progesterone receptor (Homo sapiens, UniProt P06401); experiment: The binding affinity on Human progesterone receptor (hPR-A) using progesterone as radioligand.
T1 sequence (P06401 whole entry): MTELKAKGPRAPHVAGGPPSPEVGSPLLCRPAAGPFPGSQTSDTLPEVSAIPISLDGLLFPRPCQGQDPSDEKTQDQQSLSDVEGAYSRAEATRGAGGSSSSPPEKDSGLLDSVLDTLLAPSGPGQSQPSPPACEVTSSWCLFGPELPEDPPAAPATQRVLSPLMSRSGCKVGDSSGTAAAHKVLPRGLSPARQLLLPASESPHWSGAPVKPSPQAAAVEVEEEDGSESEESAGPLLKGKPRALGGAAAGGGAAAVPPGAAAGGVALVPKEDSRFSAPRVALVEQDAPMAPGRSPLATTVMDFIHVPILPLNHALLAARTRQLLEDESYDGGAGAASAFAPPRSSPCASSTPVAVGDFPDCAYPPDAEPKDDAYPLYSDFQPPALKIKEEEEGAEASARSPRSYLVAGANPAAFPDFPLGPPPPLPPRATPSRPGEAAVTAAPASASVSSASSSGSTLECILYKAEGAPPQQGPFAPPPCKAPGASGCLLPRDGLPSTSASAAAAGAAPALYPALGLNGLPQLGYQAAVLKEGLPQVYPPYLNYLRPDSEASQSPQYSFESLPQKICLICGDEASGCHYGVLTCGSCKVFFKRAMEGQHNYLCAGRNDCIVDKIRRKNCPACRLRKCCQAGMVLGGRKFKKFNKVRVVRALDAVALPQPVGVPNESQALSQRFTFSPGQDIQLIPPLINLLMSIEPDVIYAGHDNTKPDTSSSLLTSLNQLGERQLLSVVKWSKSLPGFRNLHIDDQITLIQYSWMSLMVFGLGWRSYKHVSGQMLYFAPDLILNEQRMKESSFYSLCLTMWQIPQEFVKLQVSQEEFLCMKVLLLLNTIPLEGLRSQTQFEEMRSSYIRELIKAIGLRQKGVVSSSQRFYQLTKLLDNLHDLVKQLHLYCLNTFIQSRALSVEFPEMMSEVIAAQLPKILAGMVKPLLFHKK

Progesterone receptor [2] = biological target: T1, Progesterone receptor; experiment: Agonistic activity to the human progesterone receptor (hPR)assayed in CV-1 cells in cotransfection assay.; type: functional, cell-based
[3] = biological target: T2, Progesterone receptor (Homo sapiens) (UniProt P06401); experiment: Agonist efficacy for human progesterone receptor (hPR) was compared to that of progesterone (100%); type: functional
T2 sequence (whole entry): T1 sequence (P06401 whole entry)
In short: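 Cotransfection assay in CV-1 cells transiently transfected by calcium phosphate coprecipitation with hPR plasmid, MTV-LUC reporter, pRS-β-Gal and filler DNA. Full dose–response curves from 10^-12 to 10^-5 M were run. […] Values are the mean of at least three experiments with triplicate determinations, or of two experiments, or a single experiment.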

[4] = biological target: T2, Progesterone receptor (Homo sapiens); experiment: Human progesterone receptor (hPR) antagonist efficacy was determined as a function (%) of maximal inhibition of progesterone at EC50 value.; type: functional
In short: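 hPR antagonist-mode cotransfection in CV-1 cells transiently transfected by calcium phosphate coprecipitation with hPR plasmid, MTV-LUC reporter, pRS-β-Gal and filler DNA. […] Values come from one, two, or at least three experiments in triplicate.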

Progesterone receptor [5] = biological target: T1, Progesterone receptor; experiment: Antagonistic activity was determined in Human progesterone receptor(hPR) of CV-1 cells in cotransfection assay.; type: functional, cell-based
Glucocorticoid receptor [6] = biological target: T3, Glucocorticoid receptor (Homo sapiens, UniProt P04150); experiment: Agonist activity against Human glucocorticoid receptor(hGR) expressed in CV-1 cells; type: functional, cell-based
T3 sequence (P04150 whole entry): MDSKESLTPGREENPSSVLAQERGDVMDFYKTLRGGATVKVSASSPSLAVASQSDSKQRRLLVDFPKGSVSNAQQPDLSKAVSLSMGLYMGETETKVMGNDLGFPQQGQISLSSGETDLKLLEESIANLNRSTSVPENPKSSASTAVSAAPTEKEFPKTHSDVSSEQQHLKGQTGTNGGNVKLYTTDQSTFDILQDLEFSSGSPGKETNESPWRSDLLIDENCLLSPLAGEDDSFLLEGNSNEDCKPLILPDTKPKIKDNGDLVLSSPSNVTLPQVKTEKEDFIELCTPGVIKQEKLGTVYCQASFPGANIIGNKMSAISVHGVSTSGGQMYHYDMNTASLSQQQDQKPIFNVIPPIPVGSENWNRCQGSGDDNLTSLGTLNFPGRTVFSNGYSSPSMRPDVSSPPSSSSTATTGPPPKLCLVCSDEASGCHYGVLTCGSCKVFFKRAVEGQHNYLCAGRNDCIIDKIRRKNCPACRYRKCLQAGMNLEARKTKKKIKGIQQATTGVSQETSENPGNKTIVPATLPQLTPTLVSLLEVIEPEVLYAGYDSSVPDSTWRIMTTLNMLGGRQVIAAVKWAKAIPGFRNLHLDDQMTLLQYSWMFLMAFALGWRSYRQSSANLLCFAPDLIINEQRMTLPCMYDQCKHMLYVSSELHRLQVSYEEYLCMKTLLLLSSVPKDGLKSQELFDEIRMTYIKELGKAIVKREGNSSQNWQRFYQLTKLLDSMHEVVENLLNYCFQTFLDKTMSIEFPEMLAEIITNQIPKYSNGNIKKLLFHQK

[7] = biological target: T4, Mineralocorticoid receptor (Homo sapiens, UniProt P08235); experiment: Antagonistic activity was determined in Human mineralocorticoid receptor(hMR) of CV-1 cells in cotransfection assay.; type: functional, cell-based
T4 sequence (P08235 whole entry): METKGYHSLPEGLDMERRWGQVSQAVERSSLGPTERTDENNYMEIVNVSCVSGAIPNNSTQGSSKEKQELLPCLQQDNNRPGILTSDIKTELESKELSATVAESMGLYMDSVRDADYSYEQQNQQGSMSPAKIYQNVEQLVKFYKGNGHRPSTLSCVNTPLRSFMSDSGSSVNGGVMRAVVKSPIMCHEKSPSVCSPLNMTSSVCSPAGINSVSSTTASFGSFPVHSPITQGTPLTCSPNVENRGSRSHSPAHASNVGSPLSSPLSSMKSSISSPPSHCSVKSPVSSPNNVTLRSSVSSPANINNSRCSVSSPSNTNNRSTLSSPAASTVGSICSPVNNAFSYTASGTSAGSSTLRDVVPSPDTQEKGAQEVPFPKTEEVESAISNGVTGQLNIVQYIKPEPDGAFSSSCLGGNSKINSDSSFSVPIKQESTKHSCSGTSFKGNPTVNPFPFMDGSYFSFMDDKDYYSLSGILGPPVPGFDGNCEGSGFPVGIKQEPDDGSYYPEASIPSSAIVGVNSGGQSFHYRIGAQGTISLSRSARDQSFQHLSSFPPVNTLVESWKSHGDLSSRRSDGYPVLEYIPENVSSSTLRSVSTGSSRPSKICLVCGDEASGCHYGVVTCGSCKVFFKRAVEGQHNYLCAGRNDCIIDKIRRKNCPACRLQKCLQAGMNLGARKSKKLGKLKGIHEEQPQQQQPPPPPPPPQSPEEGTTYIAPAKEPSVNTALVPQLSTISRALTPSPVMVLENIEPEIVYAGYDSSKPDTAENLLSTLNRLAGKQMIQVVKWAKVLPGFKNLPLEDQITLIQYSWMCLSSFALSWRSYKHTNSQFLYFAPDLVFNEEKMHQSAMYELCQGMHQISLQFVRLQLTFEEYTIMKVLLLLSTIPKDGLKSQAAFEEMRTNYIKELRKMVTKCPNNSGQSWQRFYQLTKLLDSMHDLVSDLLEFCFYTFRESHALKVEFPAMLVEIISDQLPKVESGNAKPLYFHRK

Glucocorticoid receptor [8] = biological target: T3, Glucocorticoid receptor
Androgen receptor [9] = biological target: T5, Androgen receptor (Homo sapiens, UniProt P10275)
T5 sequence (P10275 whole entry): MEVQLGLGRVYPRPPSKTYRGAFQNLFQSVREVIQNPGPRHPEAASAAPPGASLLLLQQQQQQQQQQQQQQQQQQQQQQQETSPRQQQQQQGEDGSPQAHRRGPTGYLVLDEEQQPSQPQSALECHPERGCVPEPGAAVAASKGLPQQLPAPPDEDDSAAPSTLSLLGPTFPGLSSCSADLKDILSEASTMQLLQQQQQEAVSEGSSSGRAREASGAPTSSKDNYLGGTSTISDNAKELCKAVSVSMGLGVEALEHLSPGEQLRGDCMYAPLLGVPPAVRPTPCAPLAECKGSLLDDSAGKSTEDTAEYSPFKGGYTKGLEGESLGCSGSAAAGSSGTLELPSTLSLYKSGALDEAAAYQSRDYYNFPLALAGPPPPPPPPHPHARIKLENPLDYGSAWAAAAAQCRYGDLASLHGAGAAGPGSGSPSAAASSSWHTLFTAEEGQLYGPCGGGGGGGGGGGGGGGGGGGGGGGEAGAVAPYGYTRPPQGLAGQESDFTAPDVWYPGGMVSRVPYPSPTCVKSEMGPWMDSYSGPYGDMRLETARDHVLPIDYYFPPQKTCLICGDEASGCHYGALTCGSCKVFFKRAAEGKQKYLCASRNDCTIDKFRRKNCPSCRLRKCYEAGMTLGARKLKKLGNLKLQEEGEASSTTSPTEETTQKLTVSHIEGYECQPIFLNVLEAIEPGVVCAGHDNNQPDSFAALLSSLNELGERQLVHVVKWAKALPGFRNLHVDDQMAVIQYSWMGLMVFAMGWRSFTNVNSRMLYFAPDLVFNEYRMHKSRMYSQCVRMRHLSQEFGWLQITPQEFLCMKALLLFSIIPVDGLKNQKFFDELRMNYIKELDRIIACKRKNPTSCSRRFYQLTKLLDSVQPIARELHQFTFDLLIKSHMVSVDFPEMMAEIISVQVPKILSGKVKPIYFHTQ

Glucocorticoid receptor [10] = biological target: T3, Glucocorticoid receptor; remark: listed apart in the source
Androgen receptor [11] = biological target: T5, Androgen receptor; remark: listed apart in the source

| Compound | Ki (Progesterone receptor [1]) [nM] | EC50 (Progesterone receptor [2]) [nM] | Efficacy [3] [%] | Efficacy [4] [%] | IC50 (Progesterone receptor [5]) [nM] | EC50 (Glucocorticoid receptor [6]) [nM] | IC50 [7] [nM] | Ki (Glucocorticoid receptor [8]) [nM] | Ki (Androgen receptor [9]) [nM] | IC50 (Glucocorticoid receptor [10]) [nM] | IC50 (Androgen receptor [11]) [nM] |
| --- | --- | --- | --- | --- | --- | --- | --- | --- | --- | --- | --- |
| CC1=CC(C)(C)Nc2ccc3c(c21)C(c1cccc(F)c1)Oc1ccccc1-3 (stereo unspecified) | 0.69 | 8 | 48 | 74 | 150 |  |  |  |  |  |  |
| CC(=O)O[C@]1(C(C)=O)CC[C@H]2[C@@H]3C[C@H](C)C4=CC(=O)CC[C@]4(C)[C@H]3CC[C@@]21C [MEDROXYPROGESTERONE ACETATE] |  |  |  |  |  | 10 | 1200 | 13.2 |  |  |  |
| COc1ccc(C2Oc3ccccc3-c3ccc4c(c32)C(C)=CC(C)(C)N4)cc1 (stereo unspecified) | 13.3 | > 10000 | < 20 | 65 | 105 |  |  |  |  |  |  |
| CC1=CC(C)(C)Nc2ccc3c(c21)C(c1ccccc1)Oc1ccccc1-3 (stereo unspecified) | 3.6 | 156 |  |  | 290 |  | 354 | 154 | 1860 | 226 | 745 |
| CC1=CC(C)(C)Nc2ccc3c(c21)C(c1cccc(Br)n1)Oc1ccccc1-3 (stereo unspecified) | 13.8 | 1700 | 21 | 86 | 71 |  |  |  |  |  |  |
| CC1=CC(C)(C)Nc2ccc3c(c21)C(c1ccc(Br)nc1)Oc1ccccc1-3 (stereo unspecified) | 3.9 | 3900 | 24 | 86 | 54 |  |  |  |  |  |  |
| CC1=CC(C)(C)Nc2ccc3c(c21)C(c1ccc(C(F)(F)F)cc1)Oc1ccccc1-3 (stereo unspecified) | 10.8 | 33 | 35 | 49 | 150 |  |  |  |  |  |  |

Further molecules by falling Ki (Progesterone receptor [1]), results first:

| Ki (Progesterone receptor [1]) [nM] | EC50 (Progesterone receptor [2]) [nM] | Efficacy [3] [%] | Efficacy [4] [%] | IC50 (Progesterone receptor [5]) [nM] | EC50 (Glucocorticoid receptor [6]) [nM] | IC50 [7] [nM] | Ki (Glucocorticoid receptor [8]) [nM] | Ki (Androgen receptor [9]) [nM] | IC50 (Glucocorticoid receptor [10]) [nM] | IC50 (Androgen receptor [11]) [nM] | Compound |
| --- | --- | --- | --- | --- | --- | --- | --- | --- | --- | --- | --- |
| 8.8 | > 10000 | < 20 | 68 | 132 |  |  |  |  |  |  | CC(=O)c1ccc(C2Oc3ccccc3-c3ccc4c(c32)C(C)=CC(C)(C)N4)cc1 (stereo unspecified) |
| 6.8 | 25 | 60 | 56 | 4600 |  |  |  |  |  |  | CC1=CC(C)(C)Nc2ccc3c(c21)C(c1ccc(F)c(C(F)(F)F)c1)Oc1ccccc1-3 (stereo unspecified) |
| 5.3 | 8 | 28 | 77 | 342 |  |  |  |  |  |  | CC1=CC(C)(C)Nc2ccc3c(c21)C(c1ccc(F)cc1)Oc1ccccc1-3 (stereo unspecified) |
| 2.4 | 27 | 49 | 65 | 1210 |  |  |  |  |  |  | CC1=CC(C)(C)Nc2ccc3c(c21)C(c1cc(F)cc(Br)c1)Oc1ccccc1-3 (stereo unspecified) |
